Compound activity deposited in PubChem BioAssay by several laboratories.
An excerpt weighted towards active compounds, which were near 2.1% of everything screened.
m5-HT2A agonist: activates the mouse 5-HT2A serotonin receptor | P35363 | CHO-K1 mHTR2A beta-arrestin complementation, luminescence; percent of 30 µM serotonin response | activation, % at 7.6 µM | 0.66% of 360,000 active | AID 624169;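 active means activation above a run cutoff, the mean activation of all tested compounds plus 3 SD, cut at about 14% in these data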;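 further: 0% = plate median of compound wells and 100% = 30 µM serotonin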
EBI2 block: EBI2 (human) antagonism | inhibition, % at 5 µM | 0.81% of 360,000 active | AID 651636 | P32249 | EBI2 beta-arrestin recruitment, luminescence, 7a,25-OHC stimulated; in the data active means inhibition above about 38%;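 further: enzyme fragment complementation signal reports receptor beta-arrestin coupling in cells; 0% = agonist plus DMSO wells and 100% = wells without agonist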
CCR6 antag: CCR6 (human) receptor antagonism; 0.49% of 340,000 active; inhibition, % at 20 µM; AID 493098; CHO-K1 CCR6 PathHunter beta-arrestin, luminescence, CCL20-stimulated;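 active means compounds whose inhibition of the agonist-driven luminescence signal at 20 µM reaches about 50%, limit read from the data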;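 further: cells stimulated with CCL20 at 14 nM final; plate controls were DMSO with CCL20 for no effect and DMSO without agonist for full effect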
Target sequence (P51684 whole entry, looked up): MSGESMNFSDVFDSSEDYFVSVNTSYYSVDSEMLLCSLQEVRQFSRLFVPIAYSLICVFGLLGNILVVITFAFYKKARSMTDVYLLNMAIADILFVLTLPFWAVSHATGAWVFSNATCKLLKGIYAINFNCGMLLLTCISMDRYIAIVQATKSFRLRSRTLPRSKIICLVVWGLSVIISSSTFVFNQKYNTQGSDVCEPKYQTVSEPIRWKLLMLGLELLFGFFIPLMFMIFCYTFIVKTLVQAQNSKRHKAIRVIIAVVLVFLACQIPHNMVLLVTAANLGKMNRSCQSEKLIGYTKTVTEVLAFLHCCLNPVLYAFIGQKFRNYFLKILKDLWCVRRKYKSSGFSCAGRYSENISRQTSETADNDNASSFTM
CXCR6 block: inhibitors of human CXCR6 receptor | O00574 | CHO-K1 PathHunter CXCR6 beta-arrestin, luminescence | inhibition, % at 20 µM | 0.36% of 360,000 active; in the data active means inhibition above about 34%, passing the limit was not always enough;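 further: antagonist mode with CXCL16 agonist at 10 nM final; 0% = 10 nM CXCL16 with DMSO and 100% = unstimulated wells without agonist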
APJ agonist: agonists of human APJ apelin receptor. AID 2520. 0.11% of 330,000 active. P35414. CHO-K1 APJ PathHunter beta-arrestin, luminescence; 0% DMSO wells, 100% apelin. activation, % at 20 µM;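 active means activation more than six SD over the plate average, tested at 20 µM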;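 further: 0% = DMSO alone and 100% = apelin-13 at 10 nM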
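Test system: CHO-K1 APJ beta-arrestin complementation cell line | Compound: Single test compound dose, 20 µM final, 1% DMSO | Incubation: Compound 90 min 25 °C, reagent 1 h | Measured by: beta-gal luminescence | Read-out basis: APJ–arrestin association signal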
APJ antag: antagonists of human APJ apelin receptor | P35414 | CHO-K1 APJ beta-arrestin complementation, luminescence | inhibition, % at 20 µM | 0.32% of 330,000 active;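 active means inhibition above about 40% at 20 µM, limit read from the data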;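 further: cells challenged with 10 nM apelin-13 agonist together with compound; plate controls were apelin-13 plus DMSO wells for no effect and DMSO wells lacking apelin-13 for full effect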
EBI2 antag conf: confirmation of human EBI2 receptor antagonists; EBI2 beta-arrestin luminescence, 7a,25-OHC antagonism; shares compounds with EBI2 block; inhibition, % at 5 µM; 29% of 2,400 active; AID 651997;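 active means inhibition of at least 50%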
EBI2 ag: EBI2 agonism counter-screen | shares compounds with EBI2 block | EBI2-expressing cells, agonist mode, luminescence, 60 min; 0% vehicle, 100% 7α,25-dihydroxycholesterol control | activation, % at 5 µM | 2,400 tested, under 10 active;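 active means activation of at least 50%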
bGal cs: beta-galactosidase inhibition counter-screen; 1% of 2,400 active; purified beta-galactosidase, luminescent Galacton Star, 15 min; shares compounds with EBI2 block; AID 652176; inhibition, % at 5 µM;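 active means replicate-average signal at least 3 plate SD below neutral wells, shown as high inhibition, flagging enzyme-inhibiting false positives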;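 further: 0% = DMSO wells with enzyme and 100% = wells lacking enzyme; higher means stronger loss of beta-gal luminescence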
The depositor's hits bear a star; nt = no result shown.

SMILES	m5-HT2A agonist	EBI2 block	CCR6 antag	CXCR6 block	APJ agonist	APJ antag	EBI2 antag conf	EBI2 ag	bGal cs
Cc1cc(C)n(CCCNC(=O)Cn2nnnc2CN2C[C@@H](C)O[C@@H](C)C2)n1	-4	-6	3	5	1	9	nt	nt	nt
COc1ccc(CN2CCN(C(=O)c3ccc(-c4ccccc4)cc3)CC2)c(OC)c1OC	-1	68*	-1	-4	-1	-10	49	0	-19
C=CCNC(=S)N/N=C/c1cn(-c2ccccc2)nc1-c1ccc(OC)cc1	5	45*	-18	10	2	-17	35	1	7
O=C1C=C(c2ccc3ncccc3c2)C[C@@H](c2ccc(F)cc2)C1	-2	75*	13	-6	-4	9	61*	-1	4
CN=C(c1ccco1)n1c(=S)nc(-c2ccco2)n(C)c1=S	2	0	10	5	-1	19	nt	nt	nt
N#Cc1cnc(Oc2ccc(Cl)cc2)nc1N	1	47*	1	1	-1	-18	0	-1	-14
O=C1C=C(c2cccc(Br)c2)C[C@@H](c2ccc(Cl)cc2)C1	13	46*	19	-10	-4	7	13	0	-13
CCOc1ccc(N2CC(C(=O)Nc3ccc(S(=O)(=O)N4CCCCC4)cc3)CC2=O)cc1 (centres undefined)	-4	79*	2	-2	11	3	63*	-1	-21
Cc1cccc(C(=O)NC(=S)Nc2ccc(S(=O)(=O)N3CCCCC3)cc2)c1	-5	62*	41	18	-3	9	45	-1	-14
Cc1ccc(C(=O)Cn2c(C(=O)/C=C/c3ccccc3)nc3ccccc32)cc1	9	48*	22	17	2	8	36	0	7
O=C(c1ccc2ccccc2c1)N1CCN(Cc2ccccc2)CC1	-10	90*	7	-4	-2	-19	77*	1	6
CCN(CC)c1ccc(N=C2C(=O)Nc3ccccc32)cc1	0	-1	26	25	-2	6	nt	nt	nt
CCCS(=O)(=O)N1CCCC(C(=O)NCCCN(C)Cc2ccccc2)C1 (centres undefined)	-1	-6	-1	-3	0	5	nt	nt	nt
CCOC(=O)c1cnc2cc(Cl)c(OC)cc2c1NCC1CCCO1 (centres undefined)	1	41*	15	2	1	12	31	-1	-20
COc1ccc2[nH]c(=O)c(CN(C(C)=O)c3cccc(C)c3)cc2c1	7	1	9	2	-3	-8	nt	nt	nt
FC(F)(F)c1cnc(N2CCC(=NOCc3ccc(Cl)cc3)CC2)c(Cl)c1	2	54*	30	6	0	12	7	0	8
Cc1ccc(-c2nc3sc(C(N)=O)c(N)c3c3c2CCCC3)cc1	4	-1	18	-4	-1	2	nt	nt	nt
Cc1ccccc1N1C(=O)C2C3C=CC(CC3)C2C1=O (centres undefined)	2	4	1	0	-3	7	nt	nt	nt
CCOc1ccc(-c2nc(N)ncc2-c2ccc(Cl)cc2)c(O)c1	11	59*	-11	-2	-4	15	26	1	-9
COc1ccccc1N1CCN(C(=O)c2cc(-c3ccccc3)on2)CC1	5	63*	5	27	3	-9	54*	0	5
COc1ccc(-n2c(Cc3cccn3C)nnc2SCC(=O)NCCc2ccccc2)cc1	6	44*	12	6	-1	6	36	-1	4
O=C(COC(=O)C1CC(=O)N(Cc2ccccc2)C1)Nc1ccc(Cl)cc1F (centres undefined)	3	3	0	-1	0	5	nt	nt	nt
COc1ccc(CCNC(=O)C23CN(Cc4ccccc4)CC2C(c2ccc([N+](=O)[O-])cc2)=NO3)cc1 (centres undefined)	-4	61*	3	3	0	-7	30	-2	-12
CC1(C(=O)NCc2ccccc2)CN(S(C)(=O)=O)CC(=O)N1C1CCN(Cc2ccccc2)CC1 (centres undefined)	2	-5	nt	nt	nt	nt	nt	nt	nt
